Assay outcomes as filed in PubChem BioAssay.
The list is not random: actives were taken first. Their share in the collection is about 1.5%.
Rpn11 block – inhibitors of human proteasome Rpn11; 360,000 compounds, 0.59% hits; O00487; human 26S proteasome, Ub4-pepOG fluorescence polarization; 20S core pre-blocked with epoxomicin; AID 588493; inhibition, % at 20 µM;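 active means inhibition at 20 µM, scaled to each plate's controls, above about 33%, limit read from the data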
TPT1 inh – C. albicans TPT1 enzyme inhibition | inhibition, % at 5 µM | 300,000 compounds, 0.81% hits | AID 1962 | recombinant caTPT1, FP RNA substrate dephosphorylation;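 active means inhibition above the mean of all tested compounds plus 3 SD, set per screening campaign, cut at about 24% in these data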;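 further: plate controls were DMSO alone for no effect and ferristatin control at 100 nM for full effect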
CSN deneddyl inh – blocks human CSN-mediated cullin deneddylation | AID 651999 | inhibition, % at 12.5 µM | 360,000 compounds, 0.38% hits | Purified CSN, SCF-Nedd8-OG deneddylation, fluorescence polarization | Q92905;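 active means pattern-corrected inhibition above about 35%, with an unprinted fluorescence ratio check between 0.5 and 1.5, limit read from the data, passing the limit was not always enough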;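 further: 0% = enzyme with substrate and 100% = substrate without enzyme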
Target sequence (Q92905 whole entry, looked up, one chain of several): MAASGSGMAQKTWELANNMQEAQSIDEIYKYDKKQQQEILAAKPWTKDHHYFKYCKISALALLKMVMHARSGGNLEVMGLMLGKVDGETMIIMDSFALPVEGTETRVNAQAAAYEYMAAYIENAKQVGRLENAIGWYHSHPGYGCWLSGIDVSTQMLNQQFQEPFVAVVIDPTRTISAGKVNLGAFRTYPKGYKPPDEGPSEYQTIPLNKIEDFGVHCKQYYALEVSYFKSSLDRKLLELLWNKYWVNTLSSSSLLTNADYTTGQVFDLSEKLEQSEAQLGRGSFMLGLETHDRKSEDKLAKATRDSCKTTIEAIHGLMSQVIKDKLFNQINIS
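Assay system: purified human Csn5 enzyme expressed in HEK293T cells; Input: 0.24 nM Csn5 enzyme, final concentration; Reagent: 10 nM SCFSkp2-Nedd8OG; Compound dosing: 12.5 µM single point; Times: reaction 90 min, room temperature; Technique: fluorescence polarization readout.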
HNF4A DNA FP – change in binding of human HNF4 alpha to DNA; 360,000 compounds, 0.3% hits; activity change, % at 10 µM; HNF4a-FITC DNA binding, fluorescence polarization, 1 h; AID 1224865; in the data active means activity change above about 30%, passing the limit was not always enough
Rpn11 inh conf – Rpn11 inhibition confirmation, single concentration; shares compounds with Rpn11 block; AID 602318; 1,900 compounds, 29% hits; purified human 26S proteasome, Ub4-pepOG fluorescence polarization; proteasome pretreated with epoxomicin; inhibition, % at 20 µM
MMP-2 inh – MMP-2 (human) inhibition counter-screen; shares compounds with Rpn11 block; recombinant MMP-2, FRET peptide cleavage fluorescence; inhibition, % at 20 µM; 1,900 compounds, 4% hits;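 further: human MMP-2 activated beforehand with APMA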
Thrombin inh – counter-screen for RPN11 inhibitors: inhibition of bovine thrombin; shares compounds with Rpn11 block; bovine thrombin cleavage of Ub4-pepOG, fluorescence polarization; inhibition, % at 20 µM; 1,900 compounds, 13% hits;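 active means mean inhibition at least 40% at 20 µM, or signal 3 deviations below plate average, so some actives read negative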;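 further: plate controls were thrombin with DMSO for no effect and buffer wells lacking thrombin for full effect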
An asterisk follows results filed as active; nt = no result shown. Unless noted, no stated cut-off is given here; in the data, active means inhibition above about 40%; inactive means the rest.

SMILES	Rpn11 block	TPT1 inh	CSN deneddyl inh	HNF4A DNA FP	Rpn11 inh conf	MMP-2 inh	Thrombin inh
COc1cc(OC)cc(C(=O)Nc2ccccc2C(=O)NC2CC2)c1	0.5	nt	-4.4	-2.0	nt	nt	nt
COc1ccc(-c2ccc3c(c2)O/C(=C\c2ccsc2)C3=O)cn1	39.4*	nt	10.8	22.5	-0.7	-11.1	-15.9
C=CCSc1nc2c(c(=O)[nH]c(=O)n2C)n1C(C)C	-4.6	-1.5	-1.4	0.6	nt	nt	nt
CN(CC(=O)Nc1ccc(Cl)cc1)C(=O)CCc1nc2sc3c(c2c(=O)[nH]1)CCCC3	51.8*	23.0	13.3	11.2	72.3*	-30.9	25.7
CC(=O)c1ccc(NC(=O)c2ccc(COc3ccccc3[N+](=O)[O-])o2)cc1	49.4*	4.0	-4.1	0.1	6.8	-2.7	-29.1
Cc1ccc(NC(=O)CSc2ncnc3ccccc23)cc1S(=O)(=O)N1CCCCCC1	42.7*	3.2	-0.4	1.6	21.7	50.0*	-13.5
COc1ccc(/C(C)=N/NC(=O)c2cccc(S(=O)(=O)N3CCCC3)c2)c(O)c1	-7.7	2.2	4.7	0.4	nt	nt	nt
COc1ccc(-c2ccc(NC(=O)c3ccc(Br)o3)cc2)nn1	76.9*	0.0	2.6	0.5	13.0	16.1	-20.7
CCn1cc(C(=O)O)c(=O)c2cc(F)c(N/N=C/c3ccccc3[N+](=O)[O-])cc21	100.5*	1.0	12.9	13.6	-15.1	11.1	-13.9
CC(C)(C)OC(=O)NN1CC(=O)N2[C@@H](Cc3c([nH]c4ccccc34)C2(C)C)C1=O	1.1	-3.8	1.6	-0.1	nt	nt	nt
COc1cccc(/C=N/NC(=O)c2cc3cc([N+](=O)[O-])ccc3s2)c1O	62.1*	12.2	119.6	60.4	34.0	-22.8	-18.8
Cc1nnc(SCc2nc3sc4c(c3c(=O)[nH]2)CCCC4)[nH]c1=O	61.4*	20.7	17.2	17.8	21.3	-6.2	83.9*
COC(=O)c1nn(-c2ccc(OC)cc2)ccc1=O	4.6	-3.7	2.8	-0.4	nt	nt	nt
NS(=O)(=O)c1ccc(NC(=S)Nc2ccn(Cc3cccc4ccccc34)n2)cc1	-6.6	-0.8	3.1	-3.1	nt	nt	nt
CCC(=O)N(Cc1ccco1)c1nc(C(=O)Nc2ccc(Cl)cc2)c(C)s1	44.2*	10.8	9.9	4.1	9.5	26.0	2.1
N#C/C(=C\c1ccc2c(c1)OCO2)C(N)=S	2.0	-1.3	2.0	-1.4	nt	nt	nt
COc1ccc(C#Cc2ccc3c(c2)O[C@@H](CN(C)C(=O)Nc2cccc(OC)c2)[C@H](C)CN([C@@H](C)CO)S3(=O)=O)cc1	47.0*	nt	9.1	5.5	40.6*	-40.9	37.9
CCCCOC(=O)c1ccc(NC(=O)C(CCS(C)(=O)=O)NC(C)=O)cc1 (centres undefined)	35.8*	5.4	1.7	4.6	-15.0	-37.5	-7.9
COc1cc([N+](=O)[O-])cc(/C=N/NC(=O)c2ccc(NC(=O)c3ccc(C)cc3)cc2)c1O	41.5*	nt	-6.5	-5.1	26.3	14.0	4.1
CN(CC(=O)Nc1ccc(F)cc1)C(=O)CCc1nc2sc3c(c2c(=O)[nH]1)CCCC3	48.1*	14.7	15.1	6.4	37.7	-31.3	19.0
COc1ccc(Cn2nnnc2C(c2cccs2)N2CCN(c3ccc([N+](=O)[O-])cc3)CC2)cc1 (centres undefined)	88.6*	-3.9	-3.5	3.2	-12.9	-26.8	3.7
CCc1nn(CC(=O)NCCCN2CCOCC2)c(=O)c2cc3c(OC)cccc3n12	-9.9	nt	5.4	0.9	nt	nt	nt
Clc1ccc2c(N/N=C/c3ccccc3Br)ccnc2c1	4.6	-2.3	6.3	10.9	nt	nt	nt
CC(=O)Nc1ccc(C(=O)CN2C(=O)NC3(CCOc4ccccc43)C2=O)c(F)c1 (centres undefined)	6.2	nt	6.6	7.5	nt	nt	nt
O=C(OCC(=O)N1CCc2ccccc21)c1ccncc1	3.4	nt	-4.4	0.3	nt	nt	nt
Nc1ccn([C@@H]2O[C@H](CNC(=O)[C@@H](Cc3cn(COCc4ccccc4)cn3)NC=O)[C@@H](O)[C@H]2O)c(=O)n1	0.7	nt	1.9	4.5	nt	nt	nt
COC(=O)c1ccc(Oc2nc(C(N)=O)cc(-c3ccccc3)n2)cc1	68.0*	0.2	24.5	7.5	34.8	1.2	-6.3
